Test results as given in ChEMBL document CHEMBL3271993, “Synthesis and some pharmacological properties of five analogs of oxytocin having L-homocysteine in position 6” (J Med Chem, 1976).
Starred links: 1 amine or outer side, 2 acyl side, 3 side chain; linkers in the order of their positions; H or OH if unused. Positions of bridges follow the written chain, without caps; N, C: chain ends. Non-standard residues stand in square brackets, D forms with d. Residues, ends and D or L forms follow the SMILES beside them. hCys = N[C@@H](CCS)C(=O)O; X1 = O=C(CCCS[*:2])[*:1]; X2 = O=C(CS[*:2])[*:1]

How the values were obtained:
[1] = molecular target: T1, Oxytocin receptor (Rattus norvegicus) (UniProt P70536); assay: Agonist activity at oxytocin receptor in rat uterus; assay type: tissue-based
T1 sequence (whole entry): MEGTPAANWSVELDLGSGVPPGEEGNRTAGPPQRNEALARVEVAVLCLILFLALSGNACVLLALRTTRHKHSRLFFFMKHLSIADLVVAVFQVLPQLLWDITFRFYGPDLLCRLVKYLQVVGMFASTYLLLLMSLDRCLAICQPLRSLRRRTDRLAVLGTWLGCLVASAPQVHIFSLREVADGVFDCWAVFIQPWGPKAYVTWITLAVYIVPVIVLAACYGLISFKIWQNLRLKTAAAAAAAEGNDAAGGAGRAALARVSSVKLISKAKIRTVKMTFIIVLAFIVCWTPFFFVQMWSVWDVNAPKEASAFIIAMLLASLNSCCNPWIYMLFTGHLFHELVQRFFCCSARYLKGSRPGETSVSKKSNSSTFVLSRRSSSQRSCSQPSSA
Procedure, shortened: (§1)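 Purified analogs tested against U.S.P. Agonist activity expressed as units per mg, given as mean potency ± standard error.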

Gallus gallus = organism: Gallus gallus; assay: Agonist activity at oxytocin receptor in chicken by avian vasodepressor assay; procedure, shortened: as §1
Oxytocin receptor = molecular target: T2, Oxytocin receptor (Rattus norvegicus, UniProt P70536); assay: Antagonist activity at oxytocin receptor in rat uterus assessed as inhibition of synthetic oxytocin-induced response treated 1.5 to 2 mins prior to oxytocin challenge; assay type: tissue-based; details: read-out: pA2 (converted)
T2 sequence (P70536 whole entry): T1 sequence (whole entry)
Procedure, shortened: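 Antagonist injected 1.5-2 min before synthetic oxytocin, giving any agonist response time to finish. Potency given as pA2 (Schild): the negative log of the average molar antagonist concentration that brings the response to 2x agonist units down to that of x units.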

[2] = Antagonist activity at oxytocin receptor in chicken assessed as inhibition of synthetic oxytocin-induced response by avian vasodepressor assay; design: species or system Gallus gallus
Procedure, shortened: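 Inhibitory potency given as pA2 (Schild): the negative log of the average molar antagonist concentration that reduces the response to 2x units of agonist to the level of x units of agonist.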

| Compound | Activity [1] [U/mg] | Activity (Gallus gallus) [U/mg] | Kb (Oxytocin receptor) [nM] | pA2 [2] |
| --- | --- | --- | --- | --- |
| CC[C@H](C)[C@@H]1NC(=O)[C@H](Cc2ccc(O)cc2)NC(=O)CCSSC[C@H](C(=O)N2CCC[C@H]2C(=O)N[C@@H](CC(C)C)C(=O)NCC(N)=O)NC(=O)[C@H](CC(N)=O)NC(=O)[C@H](CCC(N)=O)NC1=O | 803 | 975 |  |  |
| CC[C@H](C)[C@@H]1NC(=O)[C@H](Cc2ccc(O)cc2)NC(=O)CSSCC[C@@H](C(=O)N2CCC[C@H]2C(=O)N[C@@H](CC(C)C)C(=O)NCC(N)=O)NC(=O)[C@H](CC(N)=O)NC(=O)[C@H](CCC(N)=O)NC1=O (YIQN[hCys]PLG-NH2; linker N-5 via X2) | 37 | 0.3 |  |  |
| CC[C@H](C)[C@@H]1NC(=O)[C@H](Cc2ccc(O)cc2)NC(=O)CCSSCC[C@@H](C(=O)N2CCC[C@H]2C(=O)N[C@@H](CC(C)C)C(=O)NCC(N)=O)NC(=O)[C@H](CC(N)=O)NC(=O)[C@H](CCC(N)=O)NC1=O | 22 |  |  | 7.57 |

Second part, the compound after the results:

| Activity [1] [U/mg] | Activity (Gallus gallus) [U/mg] | Kb (Oxytocin receptor) [nM] | pA2 [2] | Compound |
| --- | --- | --- | --- | --- |
|  |  | 955 | 6.48 | CC[C@H](C)[C@@H]1NC(=O)[C@H](Cc2ccc(O)cc2)NC(=O)[C@@H](N)CCSSCC[C@@H](C(=O)N2CCC[C@H]2C(=O)N[C@@H](CC(C)C)C(=O)NCC(N)=O)NC(=O)[C@H](CC(N)=O)NC(=O)[C@H](CCC(N)=O)NC1=O |
| 546 | 507 |  |  | CC[C@H](C)[C@@H]1NC(=O)[C@H](Cc2ccc(O)cc2)NC(=O)[C@@H](N)CSSC[C@@H](C(=O)N2CCC[C@H]2C(=O)N[C@@H](CC(C)C)C(=O)NCC(N)=O)NC(=O)[C@H](CC(N)=O)NC(=O)[C@H](CCC(N)=O)NC1=O |
| 0.3 |  | 182 | 7.34 | CC[C@H](C)[C@@H]1NC(=O)[C@H](Cc2ccc(O)cc2)NC(=O)CCCSSCC[C@@H](C(=O)N2CCC[C@H]2C(=O)N[C@@H](CC(C)C)C(=O)NCC(N)=O)NC(=O)[C@H](CC(N)=O)NC(=O)[C@H](CCC(N)=O)NC1=O (YIQN[hCys]PLG-NH2; linker N-5 via X1) |
| 12 | 0.2 |  |  | CC[C@H](C)[C@@H]1NC(=O)[C@H](Cc2ccc(O)cc2)NC(=O)[C@@H](N)CSSCC[C@@H](C(=O)N2CCC[C@H]2C(=O)N[C@@H](CC(C)C)C(=O)NCC(N)=O)NC(=O)[C@H](CC(N)=O)NC(=O)[C@H](CCC(N)=O)NC1=O |
